These results are taken from ChEMBL document CHEMBL4390678, “Structure-Activity Relationship of Purine and Pyrimidine Nucleotides as Ecto-5'-Nucleotidase (CD73) Inhibitors” (J Med Chem, 2019).

The source made the active and inactive calls. The calls are words filed in the database; no cut-off is given here. Where only a bound is given, the exact number is not on record here.

A word on the inhibition: it is the relative decrease from the control value, in per cent. As a reminder, the EC50 is the concentration giving half of the maximal effect. The term Ki denotes a measure of affinity in units of concentration, obtained from inhibition or displacement. In general, IC50 refers to the concentration at which inhibition is half-maximal.

For assay [1], the target named is T1, 5'-nucleotidase (Rattus norvegicus) (UniProt P21588).
T1 sequence (whole entry): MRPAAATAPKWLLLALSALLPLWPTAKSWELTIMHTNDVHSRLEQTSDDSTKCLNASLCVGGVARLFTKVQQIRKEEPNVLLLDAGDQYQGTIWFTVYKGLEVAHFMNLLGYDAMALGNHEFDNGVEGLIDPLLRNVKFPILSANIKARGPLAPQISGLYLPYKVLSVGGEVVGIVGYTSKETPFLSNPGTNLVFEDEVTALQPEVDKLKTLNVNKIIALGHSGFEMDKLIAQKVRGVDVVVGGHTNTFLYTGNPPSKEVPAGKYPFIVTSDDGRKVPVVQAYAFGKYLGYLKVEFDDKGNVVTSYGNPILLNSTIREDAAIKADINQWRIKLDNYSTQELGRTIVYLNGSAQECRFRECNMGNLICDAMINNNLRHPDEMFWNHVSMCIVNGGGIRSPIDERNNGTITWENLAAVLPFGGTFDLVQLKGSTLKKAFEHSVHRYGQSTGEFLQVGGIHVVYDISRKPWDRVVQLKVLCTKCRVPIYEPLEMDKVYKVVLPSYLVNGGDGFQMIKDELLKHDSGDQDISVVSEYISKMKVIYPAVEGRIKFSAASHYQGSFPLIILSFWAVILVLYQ
Put plainly: Inhibition of recombinant rat C-terminal His-tagged soluble form of CD73 expressed in baculovirus infected Sf9 insect cells at 1 uM using [2,8-3H]AMP as substrate measured after 25 mins by scintillation counting method relative to control. Put shortly: (§1)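 Enzyme is soluble rat CD73 from Sf9 cells, 1.63 ng per vial, in 25 mM Tris, 140 mM NaCl, 25 mM NaH2PO4, pH 7.4. […] Stopped by LaCl3 precipitation and GF/B filtration, then counted. Each compound first screened at 1 µM.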

Assay [2] deals with T2, P2Y purinoceptor 6 (Homo sapiens, UniProt Q15077). Put plainly: Agonist activity at human P2Y6 receptor expressed in human 1321N1 cells assessed as induction of calcium mobilization at 3 uM by calcium-4 dye based FLIPR assay relative to control. The format is functional, cell-based. (A change in cytosolic calcium serves as a functional read-out for many receptors and channels.)

The target in assay [3] is T2, P2Y purinoceptor 6. The experiment in a line: Agonist activity at human P2Y6 receptor expressed in human 1321N1 cells assessed as induction of calcium mobilization by calcium-4 dye based FLIPR assay. The assay is classed as functional, cell-based.
Assay [4] addresses T3, 5'-nucleotidase (Homo sapiens, UniProt P21589). Put plainly: Inhibition of CD73 in human tonsils using AMP as substrate preincubated for 30 mins followed by substrate addition and measured after 45 mins by lead nitrate-based histochemical analysis. In a few lines:
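Human tonsil cryosections pre-incubated 30 min in Trizma-maleate sucrose buffer (40 mM Trizma maleate, 0.25 M sucrose, pH 7.4) with 2 mM levamisole plus inhibitor at 1, 10 or 100 nM. […] Pi deposit developed with 0.5% (NH4)2S. Read-out is mean grayscale pixel intensity of five matched germinal centers versus untreated control. One-way ANOVA with Dunnett's test.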

Assay [5] deals with T4, 5'-nucleotidase (Rattus norvegicus, UniProt P21588).
T4 sequence (P21588 whole entry): T1 sequence (whole entry)
Put plainly: Inhibition of recombinant rat C-terminal His-tagged soluble form of CD73 expressed in baculovirus infected Sf9 insect cells using [2,8-3H]AMP as substrate measured after 25 mins by scintillation counting method. In a few lines: as §1

The species named for assay [6] is Homo sapiens. The experiment in a line: Inhibition of cytosolic nucleotidase in MaMel.65-CD73 cell cytosolic extract (unknown origin) at 100 uM using AMP as substrate preincubated for 5 mins followed by substrate addition and measured after 60 mins by malachite green oxalate dye based colorimetric method relative to control. Put shortly:
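Cytosolic extract of CRISPR CD73-knockout MaMel.65 melanoma cells, 15.25 µg, in 50 mM Tris pH 7.0 with 100 mM KCl and 5 mM MgCl2. […] After 60 min, heat-stopped at 95°C. Released phosphate read with malachite green/molybdate at 600 nm. Levamisole 1 mM plus NaF 5 mM served as positive control. Three experiments in duplicate.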

Assay [7] deals with T5, P2Y purinoceptor 14 (Homo sapiens) (UniProt Q15391).
T5 sequence (whole entry): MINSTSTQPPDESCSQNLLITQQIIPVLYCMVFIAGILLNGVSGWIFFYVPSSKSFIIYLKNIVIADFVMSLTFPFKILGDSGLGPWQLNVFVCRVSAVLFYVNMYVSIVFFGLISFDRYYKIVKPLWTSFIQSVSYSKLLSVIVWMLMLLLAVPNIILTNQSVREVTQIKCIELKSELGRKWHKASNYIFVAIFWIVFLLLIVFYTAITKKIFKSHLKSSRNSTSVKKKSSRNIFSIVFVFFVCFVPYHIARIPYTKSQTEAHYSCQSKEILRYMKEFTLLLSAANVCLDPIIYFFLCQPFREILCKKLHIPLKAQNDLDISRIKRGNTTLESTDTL
The experiment in a line: Displacement of 6-Amino-9-(2-carboxy-4-((6-(4-(4-(4-(4-(3-carboxy-6-(4-(trifluoromethyl)phenyl)-naphthalen-1-yl)phenyl)piperidin-1-yl)butyl)-1H-1,2,3-triazol-1-yl)hexyl)carbamoyl)-phenyl)-3-iminio-5-sulfo-3H-xanthene-4-sulfonate from recombinant human P2Y14 receptor expressed in CHO cells at 3 uM preincubated for 30 mins followed by tracer addition and measured after 30 mins by flow cytometry. The format is cell-based. (In general: In flow cytometry, cells or beads pass a laser one at a time.)

The target of assay [8] is T3, 5'-nucleotidase. The experiment in a line: Inhibition of CD73 in human MDA-MB-231 cell membranes using [2,8-3H]AMP as substrate measured after 25 mins by scintillation counting method. Put shortly:
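MDA-MB-231 membranes (7.4 ng protein per vial) in 25 mM Tris, 140 mM NaCl, 25 mM NaH2PO4, pH 7.4. […] Stopped with cold LaCl3/acetate buffer pH 4.0 and filtered on GF/B. Background-subtracted and normalized to the uninhibited control.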

In another assay the target is T6, P2Y purinoceptor 14 (Homo sapiens, UniProt Q15391).
T6 sequence (Q15391 whole entry): T5 sequence (whole entry)
Put plainly: Displacement of 6-Amino-9-(2-carboxy-4-((6-(4-(4-(4-(4-(3-carboxy-6-(4-(trifluoromethyl)phenyl)-naphthalen-1-yl)phenyl)piperidin-1-yl)butyl)-1H-1,2,3-triazol-1-yl)hexyl)carbamoyl)-phenyl)-3-iminio-5-sulfo-3H-xanthene-4-sulfonate from recombinant human P2Y14 receptor expressed in CHO cells preincubated for 30 mins followed by tracer addition and measured after 30 mins by flow cytometry. The format is cell-based.

The species entered for assay [9] is Homo sapiens. The conditions noted are these: 1 mM.
In assay [10] the target is T3, 5'-nucleotidase. The experiment in a line: Inhibition of recombinant human C-terminal His-tagged soluble form of CD73 expressed in baculovirus infected Sf9 insect cells using [2,8-3H]AMP as substrate measured after 25 mins by scintillation counting method. Put shortly:
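Soluble human CD73 lacking the GPI signal, with a C-terminal 6xHis tag, secreted from baculovirus-infected Sf9 cells and purified on Ni-NTA; 0.365 ng per vial. […] Product separated by lanthanum chloride precipitation and filtration, then scintillation counted.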

Assay [11] is filed under the species Homo sapiens. The experiment in a line: Inhibition of cytosolic nucleotidase in MaMel.65-CD73 cell cytosolic extract (unknown origin) at 5 mM using AMP as substrate preincubated for 5 mins followed by substrate addition and measured after 60 mins in presence of levamisole by malachite green oxalate dye based colorimetric method relative to control. In a few lines:
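Cytosolic extract (15.25 µg) from CRISPR CD73-knockout melanoma cells in 50 mM Tris pH 7.0, 100 mM KCl, 5 mM MgCl2. […] Released phosphate read by malachite green/molybdate absorbance at 600 nm. Levamisole 1 mM plus NaF 5 mM as positive control; three independent experiments in duplicate.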

In assay [12] the target is T3, 5'-nucleotidase. The experiment in a line: Inhibition of CD73 in human tonsils at 100 nM using AMP as substrate preincubated for 30 mins followed by substrate addition and measured after 45 mins by lead nitrate-based histochemical analysis. Put shortly:
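Tonsil cryosections pre-incubated 30 min in Trizma-maleate sucrose buffer (pH 7.4) with 2 mM levamisole and inhibitor. […] Deposit developed with 0.5% (NH4)2S and quantified as grayscale mean pixel intensity of five germinal centers versus control (ANOVA, Dunnett).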

T2 sequence (Q15077 whole entry): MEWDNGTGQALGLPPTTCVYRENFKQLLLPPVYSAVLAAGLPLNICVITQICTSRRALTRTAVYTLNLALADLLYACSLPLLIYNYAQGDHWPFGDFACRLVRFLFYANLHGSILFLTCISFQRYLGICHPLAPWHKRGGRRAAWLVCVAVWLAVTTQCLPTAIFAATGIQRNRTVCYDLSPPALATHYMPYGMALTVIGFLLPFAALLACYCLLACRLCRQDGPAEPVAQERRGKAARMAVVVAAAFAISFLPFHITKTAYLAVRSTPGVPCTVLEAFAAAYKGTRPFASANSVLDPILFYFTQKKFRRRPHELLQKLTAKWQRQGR
T3 sequence (P21589 whole entry): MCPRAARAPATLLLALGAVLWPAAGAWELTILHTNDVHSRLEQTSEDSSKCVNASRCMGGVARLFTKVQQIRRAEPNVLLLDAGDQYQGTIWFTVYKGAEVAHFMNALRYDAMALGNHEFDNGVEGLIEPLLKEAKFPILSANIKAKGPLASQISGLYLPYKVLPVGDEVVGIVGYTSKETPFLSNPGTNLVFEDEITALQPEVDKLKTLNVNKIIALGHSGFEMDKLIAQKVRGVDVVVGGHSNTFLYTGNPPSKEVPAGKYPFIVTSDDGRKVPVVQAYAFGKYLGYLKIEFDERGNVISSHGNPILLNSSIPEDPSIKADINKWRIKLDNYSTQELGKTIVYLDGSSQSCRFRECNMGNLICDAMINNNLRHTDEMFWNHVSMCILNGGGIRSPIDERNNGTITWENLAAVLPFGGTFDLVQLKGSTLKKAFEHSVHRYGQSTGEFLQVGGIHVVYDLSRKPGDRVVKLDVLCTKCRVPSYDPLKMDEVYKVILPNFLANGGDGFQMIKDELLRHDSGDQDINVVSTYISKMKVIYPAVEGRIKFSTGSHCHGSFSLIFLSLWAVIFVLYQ

In the case of `Cn1c(=NOCc2ccccc2)ccn([C@@H]2O[C@H](COP(=O)(O)CP(=O)(O)O)[C@@H](O)[C@H]2O)c1=O`, the inhibition is greater than 50% in assay [1], “Dose-dependent effect” on 5'-nucleotidase [4] and -2% in the assay listed under Homo sapiens [6]. Moreover, at P2Y purinoceptor 6 [2], the Activity is 3.6%. Moreover, the EC50 on P2Y purinoceptor 6 [3] was greater than 3000 nM. Moreover, the inhibition constant Ki came to 3.67 nM at 5'-nucleotidase [5] and 7.96 nM on 5'-nucleotidase [8]. In [7], the inhibition result is “inactive”. Besides, the IC50 at P2Y purinoceptor 14 is greater than 3000 nM.
For the molecule `c1ccc([C@H]2CN3CCSC3=N2)cc1`, in the assay filed under Homo sapiens [9], the inhibition came to 70%.
Turning to `O=c1[nH]/c(=N/OCc2ccc3ccccc3c2)ccn1[C@@H]1O[C@H](COP(=O)(O)CP(=O)(O)O)[C@@H](O)[C@H]1O`, the inhibition in [1] is greater than 50%; in the assay filed under Homo sapiens [6], -5%. Moreover, the Ki is 6.88 nM on 5'-nucleotidase [10], 18.8 nM at 5'-nucleotidase [5] and 6.29 nM at 5'-nucleotidase [8].
For `O=c1[nH]c(=O)n([C@@H]2O[C@H](COP(=O)(O)CP(=O)(O)O)[C@@H](O)[C@H]2O)cc1F`, the inhibition in [1] was greater than 50%; in the assay filed under Homo sapiens [6], 4%. The EC50 on P2Y purinoceptor 6 [3] worked out at 203 nM. The values for the inhibition constant Ki on 5'-nucleotidase [10], on 5'-nucleotidase [5] and at 5'-nucleotidase [8] were 5.33 nM, 14.8 nM and 4.51 nM, respectively. Moreover, at P2Y purinoceptor 14, the IC50 is 362 nM.
As to `[F-].[Na+]`, in the assay filed under Homo sapiens [11], the inhibition was found to be 70%.
For the molecule `O=C(Nc1ccn([C@@H]2O[C@H](COP(=O)(O)CP(=O)(O)O)[C@@H](O)[C@H]2O)c(=O)n1)c1ccccc1`, the inhibition is greater than 50% in assay [1] and -3% in the assay listed under Homo sapiens [6]. Further, on P2Y purinoceptor 6 [3], the EC50 stood at 1390 nM. For the same molecule, the Ki on 5'-nucleotidase [10] came out at 4.58 nM; at 5'-nucleotidase [5] it was 13.9 nM; at 5'-nucleotidase [8], 5.68 nM. The IC50 at P2Y purinoceptor 14 was found to be 6660 nM.
With `Nc1ncnc2c1ncn2[C@@H]1O[C@H](COP(=O)(O)CP(=O)(O)O)[C@@H](O)[C@H]1O` [PHOSPHOMETHYLPHOSPHONIC ACID ADENOSYL ESTER], the inhibition in [1] was greater than 50%. Further, the Ki at 5'-nucleotidase [5] was 167 nM. The inhibition entry at 5'-nucleotidase [12] was “Active”.
